For three compounds, Activity, IC50 and inhibition results are on record in ChEMBL document CHEMBL4052702 (Bioorg Med Chem Lett, 2017).

Molecules are shown by their SMILES. The source made the active and inactive calls. The rule behind the calls is not given here.

Assay [1] deals with T1, Histone deacetylase 1 (Homo sapiens, UniProt Q13547). Put plainly: Inhibition of HDAC1 (unknown origin) assessed as remaining enzyme activity at 4 x 10^-6 M by ELISA-based assay.
Assay [2] deals with T2, Histone deacetylase 2 (Homo sapiens, UniProt Q92769). Put plainly: Inhibition of HDAC2 (unknown origin) by ELISA-based assay. Background: ELISA stands for enzyme-linked immunosorbent assay.
In assay [3] the target is T1, Histone deacetylase 1. Put plainly: Inhibition of HDAC1 in human U937 cells assessed as increase in acetylated-histone H3 level at 10 to 40 uM incubated for 18 hrs by Western blot method. It is filed as cell-based. The gist of the method:
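U937 cells were treated with 10–40 µM compound, with a 1% DMSO vehicle control. Cells were then lysed and the lysates run on SDS-PAGE and transferred to PVDF. Blots were probed for histone H3 acetyl-Lys9, which reports class I HDAC (1, 2, 3) inhibition, with GAPDH as the loading control. Repeat trials were run.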
On the technique in general: A western blot detects proteins with antibodies after separation by electrophoresis.

The species entered for assay [4] is Homo sapiens. Put plainly: Inhibition of HDAC in human HeLa-S3 cells lysates assessed as remaining enzyme activity at 2 x 10^-5 M pre-incubated for 15 mins before HDAC-Glo I/II substrate addition and measured after 30 mins post substrate addition. It is filed as cell-free.
The species named for assay [5] is Homo sapiens. Put plainly: Inhibition of HDAC in human HeLa-S3 cells lysates assessed as remaining enzyme activity at 1 x 10^-5 M pre-incubated for 15 mins before HDAC-Glo I/II substrate addition and measured after 30 mins post substrate addition. The format is cell-free.
The species entered for assay [6] is Homo sapiens. Put plainly: Inhibition of HDAC in human HeLa-S3 cells lysates assessed as remaining enzyme activity at 5 x 10^-6 M pre-incubated for 15 mins before HDAC-Glo I/II substrate addition and measured after 30 mins post substrate addition. The format is cell-free.
For assay [7], the species on record is Homo sapiens. Put plainly: Inhibition of HDAC in human HeLa-S3 cells lysates assessed as remaining enzyme activity at 2.5 x 10^-6 M pre-incubated for 15 mins before HDAC-Glo I/II substrate addition and measured after 30 mins post substrate addition. It is filed as cell-free.
The species named for assay [8] is Homo sapiens. The assay can be described thus: Inhibition of HDAC in human HeLa-S3 cells lysates assessed as remaining enzyme activity at 1.25 x 10^-6 M pre-incubated for 15 mins before HDAC-Glo I/II substrate addition and measured after 30 mins post substrate addition. The format is cell-free.
Assay [9] deals with T1, Histone deacetylase 1. Put plainly: Inhibition of HDAC1 (unknown origin) assessed as remaining enzyme activity at 1.25 uM by ELISA-based assay. The method, boiled down: (§1)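 Isoform screen by ELISA-based HDAC activity assay against HDAC1, HDAC2, HDAC3 and HDAC6. Each analog was tested at one final concentration: 0.025, 0.125, 0.25 or 1.25 µM. Read-out is percent deacetylase activity remaining, given as the mean with standard error of at least two independent trials.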

In assay [10] the target is T2, Histone deacetylase 2. The assay can be described thus: Inhibition of HDAC2 (unknown origin) assessed as remaining enzyme activity at 1.25 uM by ELISA-based assay. The gist of the method: as §1
Assay [11] addresses T3, Histone deacetylase 3 (Homo sapiens, UniProt O15379). The assay can be described thus: Inhibition of HDAC3 (unknown origin) assessed as remaining enzyme activity at 1.25 uM by ELISA-based assay. The method, boiled down: as §1
The target in assay [12] is T4, Protein deacetylase HDAC6 (Homo sapiens) (UniProt Q9UBN7).
T4 sequence (whole entry): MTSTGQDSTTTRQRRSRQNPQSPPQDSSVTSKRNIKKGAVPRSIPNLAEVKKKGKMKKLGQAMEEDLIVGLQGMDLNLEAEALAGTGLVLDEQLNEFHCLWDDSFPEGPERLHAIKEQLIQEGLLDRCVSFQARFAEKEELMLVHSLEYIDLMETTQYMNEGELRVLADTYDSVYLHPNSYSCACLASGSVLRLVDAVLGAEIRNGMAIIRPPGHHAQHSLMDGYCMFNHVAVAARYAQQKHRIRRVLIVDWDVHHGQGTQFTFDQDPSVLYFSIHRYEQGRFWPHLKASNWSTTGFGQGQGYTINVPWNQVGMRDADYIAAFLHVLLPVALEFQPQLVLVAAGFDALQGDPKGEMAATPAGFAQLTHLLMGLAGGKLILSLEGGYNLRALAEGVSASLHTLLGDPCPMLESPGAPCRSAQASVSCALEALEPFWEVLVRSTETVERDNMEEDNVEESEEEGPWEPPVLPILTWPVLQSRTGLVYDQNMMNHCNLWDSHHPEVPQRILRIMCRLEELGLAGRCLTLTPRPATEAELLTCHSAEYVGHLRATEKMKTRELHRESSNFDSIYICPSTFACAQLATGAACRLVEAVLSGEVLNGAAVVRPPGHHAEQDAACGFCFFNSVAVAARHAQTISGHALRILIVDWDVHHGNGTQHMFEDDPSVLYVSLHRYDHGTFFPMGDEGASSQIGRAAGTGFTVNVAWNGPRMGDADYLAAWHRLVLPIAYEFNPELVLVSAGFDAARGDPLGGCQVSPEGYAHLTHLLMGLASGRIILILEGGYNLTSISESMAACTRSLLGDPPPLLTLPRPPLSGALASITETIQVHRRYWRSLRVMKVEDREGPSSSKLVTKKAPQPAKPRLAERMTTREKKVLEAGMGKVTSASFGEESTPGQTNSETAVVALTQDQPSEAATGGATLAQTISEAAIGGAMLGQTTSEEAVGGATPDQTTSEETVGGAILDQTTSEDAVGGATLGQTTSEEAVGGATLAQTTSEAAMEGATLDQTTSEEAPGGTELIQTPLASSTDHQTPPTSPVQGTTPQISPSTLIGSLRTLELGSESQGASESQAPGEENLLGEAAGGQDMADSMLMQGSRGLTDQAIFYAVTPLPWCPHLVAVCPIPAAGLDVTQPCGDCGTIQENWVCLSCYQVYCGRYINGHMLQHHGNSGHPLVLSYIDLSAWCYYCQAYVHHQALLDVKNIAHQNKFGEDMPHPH
Put plainly: Inhibition of HDAC6 (unknown origin) assessed as remaining enzyme activity at 1.25 uM by ELISA-based assay. The gist of the method:
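Single-concentration isoform screen using an ELISA-based HDAC activity assay, run in parallel against HDAC1, HDAC2, HDAC3 and HDAC6. Read-out is percent deacetylase activity remaining, given as the mean of at least two independent trials with standard error.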

Assay [13] deals with T2, Histone deacetylase 2. The assay can be described thus: Inhibition of HDAC2 (unknown origin) assessed as remaining enzyme activity at 1.6 x 10^-5 M by ELISA-based assay.
Assay [14] addresses T2, Histone deacetylase 2. Put plainly: Inhibition of HDAC2 (unknown origin) assessed as remaining enzyme activity at 8 x 10^-6 M by ELISA-based assay.
Assay [15] concerns the target T3, Histone deacetylase 3. Put plainly: Inhibition of HDAC3 (unknown origin) assessed as remaining enzyme activity at 1.6 x 10^-5 M by ELISA-based assay.
Assay [16] has as its target T3, Histone deacetylase 3. The assay can be described thus: Inhibition of HDAC3 (unknown origin) assessed as remaining enzyme activity at 8 x 10^-6 M by ELISA-based assay.
Assay [17] concerns the target T1, Histone deacetylase 1. The assay can be described thus: Inhibition of HDAC1 (unknown origin) assessed as remaining enzyme activity at 8 x 10^-6 M by ELISA-based assay.
For assay [18], the species on record is Homo sapiens. Put plainly: Inhibition of HDAC in human HeLa-S3 cells lysates assessed as remaining enzyme activity at 3 x 10^-6 M pre-incubated for 15 mins before HDAC-Glo I/II substrate addition and measured after 30 mins post substrate addition. The format is cell-free.

T1 sequence (Q13547 whole entry): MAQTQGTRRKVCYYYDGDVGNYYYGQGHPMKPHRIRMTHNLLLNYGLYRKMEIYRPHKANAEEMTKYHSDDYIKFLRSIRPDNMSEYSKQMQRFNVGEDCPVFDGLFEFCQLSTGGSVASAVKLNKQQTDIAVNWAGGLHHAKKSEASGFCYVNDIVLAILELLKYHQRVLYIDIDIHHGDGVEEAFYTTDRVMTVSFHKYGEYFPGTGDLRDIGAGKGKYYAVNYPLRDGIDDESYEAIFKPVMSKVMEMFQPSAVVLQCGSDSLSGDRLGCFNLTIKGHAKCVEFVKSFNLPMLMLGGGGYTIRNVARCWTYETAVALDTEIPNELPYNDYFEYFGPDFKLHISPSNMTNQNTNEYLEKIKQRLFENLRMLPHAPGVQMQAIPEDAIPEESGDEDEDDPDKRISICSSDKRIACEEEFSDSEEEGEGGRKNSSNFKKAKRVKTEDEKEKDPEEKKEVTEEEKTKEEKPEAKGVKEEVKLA
T2 sequence (Q92769 whole entry): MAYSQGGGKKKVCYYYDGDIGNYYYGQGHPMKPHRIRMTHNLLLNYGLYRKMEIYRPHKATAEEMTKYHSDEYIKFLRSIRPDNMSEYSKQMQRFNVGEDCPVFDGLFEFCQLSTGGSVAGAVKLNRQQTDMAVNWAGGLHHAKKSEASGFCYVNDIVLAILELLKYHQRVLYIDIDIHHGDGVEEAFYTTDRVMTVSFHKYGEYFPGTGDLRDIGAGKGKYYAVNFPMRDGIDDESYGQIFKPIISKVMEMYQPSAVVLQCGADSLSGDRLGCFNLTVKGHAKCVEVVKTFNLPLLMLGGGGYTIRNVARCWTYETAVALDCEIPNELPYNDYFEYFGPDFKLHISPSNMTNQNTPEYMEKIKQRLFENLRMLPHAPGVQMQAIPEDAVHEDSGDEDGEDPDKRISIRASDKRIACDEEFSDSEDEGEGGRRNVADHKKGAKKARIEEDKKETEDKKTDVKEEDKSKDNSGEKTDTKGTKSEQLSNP
T3 sequence (O15379 whole entry): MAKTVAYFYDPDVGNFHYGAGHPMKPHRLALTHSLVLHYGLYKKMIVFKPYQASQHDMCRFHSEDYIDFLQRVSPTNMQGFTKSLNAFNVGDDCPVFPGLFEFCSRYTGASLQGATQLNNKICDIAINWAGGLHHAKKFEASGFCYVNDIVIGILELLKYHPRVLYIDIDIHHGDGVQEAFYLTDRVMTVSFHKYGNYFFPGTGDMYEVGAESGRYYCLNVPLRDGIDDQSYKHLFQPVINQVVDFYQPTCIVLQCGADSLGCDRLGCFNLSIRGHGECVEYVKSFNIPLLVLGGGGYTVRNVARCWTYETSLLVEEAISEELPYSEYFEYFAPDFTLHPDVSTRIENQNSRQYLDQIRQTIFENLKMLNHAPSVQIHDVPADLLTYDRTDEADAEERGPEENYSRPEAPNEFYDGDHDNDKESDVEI

As for `O=C(CCCC(CCC(=O)Nc1ccccc1)Cc1ccccc1)NO` (stereo unspecified), the Activity in [1] worked out at 45%; in assay [4], 17%; in assay [5], 33%; in [6] it was 56%; in assay [7], 78%; in assay [8], 93%. For the same compound, the Activity is 69% in assay [9]; 74% in [10]; 74% in assay [11]; 17% in [12]; 19% in assay [13]; 30% in [14]. Moreover, the Activity in assay [15] stood at 23%; in assay [16] it was 43%; in assay [17] it was 27%. For the same compound, in assay [2], the IC50 (as a rule, the point on the concentration scale where inhibition reaches its midpoint) turned out to be 3500 nM. Besides, the inhibition result in assay [3] was “Active”.
With `CCCCC(CCCC(=O)NO)CCC(=O)Nc1ccccc1` (stereo unspecified), the results for the Activity in assay [1] and in [18] were 18% and 66%, respectively. For the same compound, in assay [2], the IC50 was 1300 nM.
Regarding `CCCCCCC(CCCC(=O)NO)CCC(=O)Nc1ccccc1` (stereo unspecified), the Activity in assay [1] worked out at 37%; in assay [4] it was 15%; in [5] it was 35%; in assay [6], 58%; in assay [7], 83%; in assay [8], 92%. The Activity in assay [9] turned out to be 64%; in [10], 72%; in assay [11], 71%; in assay [12], 28%; in assay [13], 14%; in [14] it was 21%. Besides, the results for the Activity in assay [15], in assay [16] and in assay [17] were 12%, 27% and 22%, respectively. This compound also came in with an IC50 in [2] of 2500 nM.
